Measured values as given in ChEMBL document CHEMBL1134236, “Anti-MRSA cephems. Part 1: C-3 substituted thiopyridinium derivatives” (Bioorg Med Chem Lett, 2001).
In brackets after ≈: the same amount, converted by molar mass.

Experiments:
[1] = Concentration required for the inhibitory activity against PBP2a
[2] = system: Staphylococcus aureus; test: Concentration required for 90% inhibitory activity against methicillin-resistant Staphylococcus aureus; type: functional
In short: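 Panel of 58 MRSA strains tested by NCCLS broth method in Mueller-Hinton broth with 2% NaCl. Inoculum about 5×10⁵ CFU/mL, 35 °C for 24 h. MICs read as no visible growth, and MIC90 derived across the panel.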

[3] = system: Staphylococcus aureus; test: Minimum inhibitory concentration against methicillin-resistant Staphylococcus aureus (MRSA) A27223; type: functional
In short: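 Broth microdilution per NCCLS in Mueller-Hinton broth with 2% NaCl. Inoculum about 5×10⁵ CFU/mL, incubated at 35 °C for 24 h. MIC is the lowest drug concentration that inhibits all visible growth.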

[4] = system: Staphylococcus aureus; test: Minimum inhibitory concentration against methicillin-resistant Staphylococcus aureus (MRSA) A27223 in the presence of 50% calf serum.; type: functional
In short: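 NCCLS broth MIC in Mueller-Hinton broth with 2% NaCl plus 50% calf serum. Inoculum about 5×10⁵ CFU/mL, incubated at 35 °C for 24 h. Read as the lowest concentration with no visible growth.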

[5] = system: Staphylococcus aureus; test: Dose required for protective activity against methicillin-resistant Staphylococcus aureus (MRSA) A27223 in mouse following i.m. administration.; details: im, read-out: PD50
[6] = system: Enterococcus faecium; test: Minimum inhibitory concentration against Enterococcus faecium A24885; type: functional
In short: (§1)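 Broth dilution MIC under standard NCCLS-recommended conditions. The MIC was read as the lowest drug concentration giving no visible growth. Where the line states it, 50% calf serum was added.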

[7] = system: Enterococcus faecium; test: Minimum inhibitory concentration against Enterococcus faecium Amp. R. Vanco. S A28156; type: functional; in short: as §1
[8] = system: Enterococcus faecalis; test: Minimum inhibitory concentration against Enterococcus faecalis A20688; type: functional; in short: as §1
[9] = system: Enterococcus faecalis; test: Minimum inhibitory concentration against Enterococcus faecalis A20688 with 50% calf serum; type: functional; in short: as §1
[10] = system: Staphylococcus epidermidis; test: Minimum inhibitory concentration against Staphylococcus epidermidis A24548; type: functional; in short: as §1
[11] = system: Staphylococcus epidermidis; test: Minimum inhibitory concentration against Staphylococcus epidermidis / Imipenem A27368; type: functional; in short: as §1
[12] = system: Staphylococcus epidermidis; test: Minimum inhibitory concentration against Staphylococcus epidermidis / MR A25783; type: functional; in short: as §1
[13] = system: Streptococcus pneumoniae; test: Minimum inhibitory concentration against penicillin resistant Streptococcus pneumoniae A28272; type: functional
[14] = system: Streptococcus pneumoniae; test: Minimum inhibitory concentration against Streptococcus pneumoniae / Pen.I A27881; type: functional; in short: as §1
[15] = system: Staphylococcus aureus; test: Minimum inhibitory concentration against Staphylococcus aureus / + 50% calf serum A27223; type: functional
In short: (§2)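 Broth MIC under NCCLS standard conditions in Mueller-Hinton broth plus 2% NaCl. Inoculum was about 5×10⁵ CFU/mL, incubated at 35 °C for 24 h. The endpoint was the lowest drug concentration inhibiting all visible growth. Where the line states it, 50% calf serum was added.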

[16] = system: Staphylococcus aureus; test: Minimum inhibitory concentration against Staphylococcus aureus / Hetero MR A27217; type: functional; in short: as §2
[17] = system: Staphylococcus aureus; test: Minimum inhibitory concentration against Staphylococcus aureus / Homo MR A27223; type: functional; in short: as §2
[18] = system: Staphylococcus aureus; test: Minimum inhibitory concentration against Staphylococcus aureus / Homo MR A27226; type: functional; in short: as §2
[19] = system: Staphylococcus aureus; test: Minimum inhibitory concentration against Staphylococcus aureus / Homo MR A27295; type: functional; in short: as §2
[20] = system: Staphylococcus aureus; test: Minimum inhibitory concentration against Staphylococcus aureus / Homo MR A27621; type: functional; in short: as §2
[21] = system: Staphylococcus aureus; test: Minimum inhibitory concentration against Staphylococcus aureus / MR. P- A27225; type: functional; in short: as §2
[22] = system: Staphylococcus aureus; test: Minimum inhibitory concentration against Staphylococcus aureus A9606 with 50% calf serum; type: functional; in short: as §1
[23] = system: Staphylococcus aureus; test: Minimum inhibitory concentration against Staphylococcus aureus / Pen.+ A9606; type: functional; in short: as §1
[24] = system: Staphylococcus aureus; test: Minimum inhibitory concentration against Staphylococcus aureus / Pen.- A9497; type: functional; in short: as §1
[25] = system: Staphylococcus aureus; test: Minimum inhibitory concentration against Staphylococcus aureus A20241 /MS/Pen.; type: functional; in short: as §1
[26] = system: Staphylococcus haemolyticus; test: Minimum inhibitory concentration against Staphylococcus haemolyticus A21638; type: functional; in short: as §1
[27] = system: Staphylococcus haemolyticus; test: Minimum inhibitory concentration against Staphylococcus haemolyticus / Homo MR A27229; type: functional; in short: as §1
[28] = system: Streptococcus pyogenes; test: Minimum inhibitory concentration against Streptococcus pyogenes Todd Hewitt A9604; type: functional; in short: as §1
[29] = system: Staphylococcus aureus; test: Minimum inhibitory concentration against Staphylococcus aureus / Hetero MR A27218; type: functional; in short: as §2
[30] = system: Staphylococcus aureus; test: Minimum inhibitory concentration against Staphylococcus aureus A27218 with 50% calf serum; type: functional; in short: as §2

SMILES	IC50 [1] [µM]	MIC90 [2] [µg/mL]	MIC [3] [µg/mL]	MIC [4] [µg/mL]	ED50 [5] [mg/kg]	MIC [6] [µg/mL]	MIC [7] [µg/mL]	MIC [8] [µg/mL]	MIC [9] [µg/mL]	MIC [10] [µg/mL]	MIC [11] [µg/mL]	MIC [12] [µg/mL]	MIC [13] [µg/mL]	MIC [14] [µg/mL]	MIC [15] [µg/mL]	MIC [16] [µg/mL]	MIC [17] [µg/mL]	MIC [18] [µg/mL]	MIC [19] [µg/mL]	MIC [20] [µg/mL]	other results
Cl.NCCC[n+]1ccc(SCC2=C(C(=O)O)N3C(=O)[C@@H](NC(=O)CSc4cc(Cl)ccc4Cl)[C@H]3SC2)cc1.[Cl-]	1.2	2	0.125	2	1.4																
NC(CCC[n+]1ccc(SCC2=C(C(=O)[O-])N3C(=O)[C@@H](NC(=O)CSc4cc(Cl)ccc4Cl)[C@H]3SC2)cc1)C(=O)O (stereo partly drawn)	2.8	3.5 (≈ 5.32 µM)	1 (≈ 1.52 µM)	4	4.1																
Cc1cc(SCC2=C(C(=O)O)N3C(=O)[C@@H](NC(=O)CSc4cc(Cl)ccc4Cl)[C@H]3SC2)cc(CCC(=O)O)[n+]1CCCN.O=C(O)C(F)(F)F.O=C([O-])C(F)(F)F				4	2.5	2	64	0.5	4	0.03	0.5	0.25	0.25	0.06	4	0.5	1	0.5	2	1	MIC [21]: 0.5 µg/mL; MIC [22]: 0.25 µg/mL; MIC [23]: 0.125 µg/mL; MIC [24]: 0.007 µg/mL; MIC ([3]; Staphylococcus aureus, read-out: MIC): 1 µg/mL; MIC [25]: 0.25 µg/mL; MIC [26]: 0.125 µg/mL; MIC [27]: 2 µg/mL; MIC [28]: 0.0005 µg/mL; MIC [29]: 0.5 µg/mL; MIC [30]: 1 µg/mL
NCCC[n+]1ccc(SCC2=C(C(=O)O)N3C(=O)[C@@H](NC(=O)CSc4cc(Cl)ccc4Cl)[C@H]3SC2)cc1CCCC(=O)O.O=C(O)C(F)(F)F.O=C([O-])C(F)(F)F	3.4	4	0.5	4	5.1	1	32	0.25	1	0.015	0.125	0.03	0.06	0.007	2	0.25	0.5	0.25	1	0.5	MIC [21]: 0.5 µg/mL; MIC [22]: 0.25 µg/mL; MIC [23]: 0.06 µg/mL; MIC [24]: 0.001 µg/mL; MIC [25]: 0.06 µg/mL; MIC [26]: 0.03 µg/mL; MIC [27]: 1 µg/mL; MIC [28]: 0.0005 µg/mL; MIC [29]: 0.5 µg/mL; MIC [30]: 0.5 µg/mL
NCCC[n+]1ccc(SCC2=C(C(=O)O)N3C(=O)[C@@H](NC(=O)CSc4cc(Cl)ccc4Cl)[C@H]3SC2)cc1CCC(=O)O.O=C(O)C(F)(F)F.O=C([O-])C(F)(F)F			2	2	2.1	2	64	0.5	1	0.03	0.25	0.25	0.06	0.003	2	0.5	2	1	4	1	MIC [21]: 1 µg/mL; MIC [22]: 0.125 µg/mL; MIC [23]: 0.125 µg/mL; MIC [24]: 0.007 µg/mL; MIC [25]: 0.125 µg/mL; MIC [26]: 0.06 µg/mL; MIC [27]: 2 µg/mL; MIC [28]: 0.003 µg/mL; MIC [29]: 0.5 µg/mL; MIC [30]: 1 µg/mL
Cc1cc(SCC2=C(C(=O)O)N3C(=O)[C@@H](NC(=O)CSc4cc(Cl)ccc4Cl)[C@H]3SC2)cc(CCC(=O)O)[n+]1CCN.O=C(O)C(F)(F)F.O=C([O-])C(F)(F)F			2	2	3.9																
C=CCCc1cc(SCC2=C(C(=O)[O-])N3C(=O)[C@@H](NC(=O)CSc4cc(Cl)ccc4Cl)[C@H]3SC2)cc(C)[n+]1CC[C@@H](O)C(=O)O			4 (≈ 5.61 µM)	8	19.2																
CCCC[n+]1c(C)cc(SCC2=C(C(=O)[O-])N3C(=O)[C@@H](NC(=O)CSc4cc(Cl)ccc4Cl)[C@H]3SC2)cc1CCC(=O)O			4 (≈ 5.84 µM)	8	> 23																
Cc1cc(SCC2=C(C(=O)[O-])N3C(=O)[C@@H](NC(=O)CSc4cc(Cl)ccc4Cl)[C@H]3SC2)cc(CCC(=O)O)[n+]1C[C@@H](O)[C@H](O)[C@@H](O)C(O)O			8 (≈ 10.3 µM)	16	> 20																
